From ChEMBL document CHEMBL1681759, “Synthesis and biological evaluation of benzimidazole-5-carbohydrazide derivatives as antimalarial, cytotoxic and antitubercular agents” (Bioorg Med Chem, 2011)
Converted amounts (≈) assume the structure as drawn.

Tested on: Mycobacterium tuberculosis
Experiment: Antimycobacterial activity against multidrug-resistant Mycobacterium tuberculosis clinical isolate after 5 days by tetrazolium microplate assay
Format: functional
Conditions: 120 h
In short: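 Tetrazolium microplate assay run in 7H9GC broth. DMSO stocks (4 mg/mL) were diluted to final 0.4–25 µg/mL. Isoniazid (0.125–32 µg/mL) and rifampin (0.063–16 µg/mL) were positive controls; inoculum-only and DMSO controls were included. Plates were incubated 5 days at 37 °C, then an MTT-Tween 80 mix was added and incubation continued 24 h at 37 °C. Run in triplicate. MIC = lowest concentration preventing the yellow-to-purple colour change.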

Point of comparison: `COc1cc(C(=O)NNC(=O)c2ccc3[nH]c(-c4ccc([N+](=O)[O-])o4)nc3c2)cc(OC)c1OC`, MIC 25 µg/mL (≈ 51.9 µM). Against it:
- COc1cccc(C(=O)NNC(=O)c2ccc3[nH]c(-c4ccc([N+](=O)[O-])s4)nc3c2)c1 — the same, 25 µg/mL (≈ 57.2 µM)
- NNC(=O)c1ccncc1 [ISONIAZID] — 6.2-fold lower, 4 µg/mL (≈ 29.2 µM)
- COc1ccc(C(=O)NNC(=O)c2ccc3[nH]c(-c4ccc([N+](=O)[O-])o4)nc3c2)cc1OC — the same, 25 µg/mL (≈ 55.4 µM)
- O=CNNC(=O)c1ccc2[nH]c(-c3ccc([N+](=O)[O-])o3)nc2c1 — higher, > 25 µg/mL
- COc1cc(C(=O)NNC(=O)c2ccc3[nH]c(-c4ccc([N+](=O)[O-])s4)nc3c2)cc(OC)c1OC — higher, > 25 µg/mL
- O=C(NNC(=O)c1ccc2[nH]c(-c3ccc([N+](=O)[O-])o3)nc2c1)c1ccccc1 — 4-fold lower, 6.25 µg/mL (≈ 16 µM)
- COc1cccc(C(=O)NNC(=O)c2ccc3[nH]c(-c4ccc([N+](=O)[O-])o4)nc3c2)c1 — the same, 25 µg/mL (≈ 59.3 µM)
- CO[C@H]1/C=C/O[C@@]2(C)Oc3c(C)c(O)c4c(O)c(c(/C=N/N5CCN(C)CC5)c(O)c4c3C2=O)NC(=O)/C(C)=C\C=C\[C@H](C)[C@H](O)[C@@H](C)[C@@H](O)[C@@H](C)[C@H](OC(C)=O)[C@@H]1C [RIFAMPIN] — 12-fold lower, 2 µg/mL (≈ 2.43 µM)
- O=C(O)c1ccc2[nH]c(-c3ccc([N+](=O)[O-])o3)nc2c1 — higher, > 25 µg/mL
- O=C(NNC(=O)c1cc2ccccc2cc1O)c1ccc2[nH]c(-c3ccc([N+](=O)[O-])s3)nc2c1 — higher, > 25 µg/mL
- O=C(NNC(=O)c1ccc2[nH]c(-c3ccc([N+](=O)[O-])o3)nc2c1)c1cccc(Oc2ccccc2)c1 — the same, 25 µg/mL (≈ 51.7 µM)
